Activity calls are given as the source filed them. No cut-off for these calls is given here.
Assays:
Assay type in all cases: functional
[1] = species on record: Rattus norvegicus; test: Negative logarithm of the concentration causing a 100% inhibition of spontaneous mechanical activity in rat portal vein is determined in vitro
Method in brief: (§1)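 Rat portal vein strips in buffer (pH 7.2) at 37 °C, gassed 5% CO2 in O2, under 0.5 g tension. Spontaneous contractions recorded isometrically by force-displacement transducer. Strips equilibrated 30 min, then compounds added cumulatively. Values are means of four independent experiments.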

[2] = tested on: Rattus norvegicus; test: Maximum percent fall in Systolic blood pressure (SBP) was measured in anesthetized normotensive rat for 30 mins after intravenous (iv) injection at 0.1 mg/kg dose
Method in brief: (§2)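 Male normotensive rats under anesthesia; compound given as iv bolus via tail vein. Blood pressure and heart rate recorded by pressure transducer coupled to polygraph. Systolic pressure followed for 30 min after injection; value is maximum percent fall in SBP, n = 4.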

[3] = tested on: Rattus norvegicus; test: Maximum percent fall in Systolic blood pressure (SBP) was measured in anesthetized normotensive rat for 30 mins after intravenous (iv) injection at 1 mg/kg dose; method in brief: as §2
[4] = tested on: Rattus norvegicus; test: Maximum percent fall in Systolic blood pressure (SBP) was measured in anesthetized normotensive rat for 30 mins after intravenous (iv) injection at 0.3 mg/kg dose; method in brief: as §2
[5] = tested on: Rattus norvegicus; test: Maximum percent fall in Systolic blood pressure (SBP) was measured in anesthetized normotensive rat for 30 mins after intravenous (iv) injection at 3 mg/kg dose; method in brief: as §2
[6] = species on record: Rattus norvegicus; test: Negative logarithm of the concentration causing a 100% inhibition of spontaneous mechanical activity in rat portal vein is determined in vitro; No response; method in brief: as §1
[7] = tested on: Rattus norvegicus; test: Maximum percent fall in Systolic blood pressure (SBP) was measured in anesthetized normotensive rat for 30 mins after intravenous (iv) injection at 0.03 mg/kg dose; method in brief: as §2

SMILES	pEC100 [1]	Decrease in SBP [2] [%]	Decrease in SBP [3] [%]	Decrease in SBP [4] [%]	Decrease in SBP [5] [%]	pEC100 [6]	Decrease in SBP [7] [%]
CC1(C)[C@@H]2CC[C@@]1(C)[C@H](NC(=S)Nc1ccc(N)nc1)C2	6.5	14	41	–	–	–	–
N#CN/C(=N\C1CC2CCC1CC2)Nc1ccc(N)[n+]([O-])c1 (stereo unspecified)	5	–	20	12	–	–	–
C[C@]12CC[C@H](C[C@@H]1NC(=NC#N)Nc1ccc(N)[n+]([O-])c1)C2	6	–	31	18	–	–	–
CC(/N=C(\NC#N)Nc1ccc(N)nc1)C(C)(C)C (stereo unspecified)	6	–	30	24	–	–	–
CC(C)(C)/N=C(\NC#N)Nc1ccc(N)[n+]([O-])c1	4.5	–	19	–	20	–	–
C[C@@H]1[C@H](NC(=S)Nc2ccc(N)nc2)CC2C[C@@H]1C2(C)C	5	–	16	–	–	–	–
Cc1ccc(N/C(S)=N/C(C)C(C)(C)C)cn1 (stereo unspecified)	5.7	–	30	18	–	–	–
CC(/N=C(\S)Nc1ccc(Cl)nc1)C(C)(C)C (stereo unspecified)	5.7	–	41	27	–	–	–
CCC(C)(C)/N=C(\S)Nc1ccc(N)nc1	5	–	31	15	–	–	–
CSc1ccc(N/C(S)=N/C(C)C(C)(C)C)cn1 (stereo unspecified)	5	–	–	10	–	–	–
CNc1ccc(N/C(S)=N/C(C)C(C)(C)C)cn1 (stereo unspecified)	5	–	25	8	–	–	–
CC1(C)[C@H]2CC[C@](C)(C2)[C@H]1NC(=S)Nc1ccc(N)nc1	5.5	–	29	–	39	–	–
CC(C)(C)C1CCCCC1/N=C(\S)Nc1ccc(N)nc1 (single isomer, unassigned)	5	–	12	–	–	–	–
CC(/N=C(\S)Nc1ccc(O)nc1)C(C)(C)C (stereo unspecified)	4	–	7	–	–	–	–
CC1(C)CCC[C@H](/N=C(\S)Nc2ccc(N)nc2)C1	5	–	25	–	–	–	–
CC(C)C/N=C(\S)Nc1ccc(N)nc1	4.7	–	23	12	–	–	–
CCCC/N=C(\S)Nc1cnccc1N	3	–	–	–	13	–	–
COc1ccc(N/C(S)=N/C(C)C(C)(C)C)cn1 (stereo unspecified)	5	–	17	–	30	–	–
CC1(C)CCCC[C@@H]1/N=C(\S)Nc1ccc(N)nc1	5.5	–	26	–	–	–	–
CC(/N=C(\NC#N)Nc1cc[n+]([O-])cc1)C(C)(C)C (stereo unspecified)	5	–	–	13	–	–	–
CC(/N=C(\S)Nc1ccc(N)nc1)C(C)(C)C (stereo unspecified)	6	–	32	29	–	–	–
Nc1ccc(N/C(S)=N/C23CC4CC(CC(C4)C2)C3)cn1	6.5	–	24	–	–	–	–
Nc1ccc(N/C(S)=N/C2CCCCC2)cn1	5	–	26	–	35	–	–
CC(/N=C(\S)Nc1ccc(N2CCCCC2)nc1)C(C)(C)C (stereo unspecified)	–	–	10	–	–	inactive	–

SMILES	pEC100 [1]	Decrease in SBP [2] [%]	Decrease in SBP [3] [%]	Decrease in SBP [4] [%]	Decrease in SBP [5] [%]	pEC100 [6]	Decrease in SBP [7] [%]
CC(C)(C)/N=C(\NC#N)Nc1ccc(N)nc1	6	–	28	15	–	–	–
Nc1ccc(N/C(S)=N/C2CC3CCC2CC3)cn1 (stereo unspecified)	7	26	–	43	–	–	–
C[C@]12CC[C@H](CC1/N=C(\NC#N)Nc1ccc(N)nc1)C2 (stereo partly specified)	7.5	26	–	33	–	–	–
N#CN/C(=N\[C@H]1C[C@H]2CC[C@@H]1C2)Nc1ccc(N)nc1	6.5	25	–	32	–	–	–
CC(/N=C(\S)Nc1ccc(NN)nc1)C(C)(C)C (stereo unspecified)	4	–	–	–	26	–	–
CC(/N=C(\S)Nc1ccc(C(N)=O)nc1)C(C)(C)C (stereo unspecified)	5	–	9	–	–	–	–
Nc1ncccc1/N=C(\S)NC1CCCCC1	4	–	9	–	21	–	–
CC(/N=C(/NC#N)Nc1cccnc1)C(C)(C)C (stereo unspecified)	7	37	–	–	–	–	26
CC(N/C(=N\C#N)Nc1ccncc1)C(C)(C)C (stereo unspecified) [PINACIDIL ANHYDROUS]	7	25	–	31	–	–	–
C/N=C(\S)Nc1cnccc1N	–	–	–	–	15	inactive	–
Nc1ccc(N/C(S)=N/[C@H]2CC3C=CC2C3)cn1 (stereo partly specified)	7	24	–	32	–	–	–
Nc1ccncc1/N=C(\S)NC1CCCCC1	5	–	22	–	27	–	–
Nc1ccc(NC(=S)NC2C[C@H]3CC[C@@H]2C3)cn1 (single isomer, unassigned; 22g)	7	–	22	34	–	–	–
C[C@]12CC[C@H](C[C@H]1NC(=S)Nc1ccc(N)nc1)C2	7	27	–	36	–	–	–
Nc1cncc(N/C(S)=N/C2CCCCC2)c1	5	–	7	–	23	–	–
CC(/N=C(\S)Nc1ccc(C#N)nc1)C(C)(C)C (stereo unspecified)	5.7	13	–	28	–	–	–
N#CN/C(=N\C1CC2CCC1CC2)Nc1ccc(N)nc1 (stereo unspecified)	6	17	–	28	–	–	–
CC(C)(C)[C@H]1CC[C@@H](/N=C(\S)Nc2ccc(N)nc2)CC1	–	–	9	–	–	inactive	–
CC(/N=C(\S)Nc1ccc(-n2ccnc2)nc1)C(C)(C)C (stereo unspecified)	3.7	–	–	–	11	–	–
CC(/N=C(\S)Nc1ccc(NCCN)nc1)C(C)(C)C (stereo unspecified)	–	–	3	–	–	inactive	–
CC(/N=C(\NC#N)Nc1ccc(N)[n+]([O-])c1)C(C)(C)C (stereo unspecified)	5.5	–	22	16	–	–	–
CC(/N=C(\S)Nc1ccc(Nc2ccccc2)nc1)C(C)(C)C (stereo unspecified)	–	–	5	–	–	inactive	–
N#CN=C(Nc1ccc(N)[n+]([O-])c1)N[C@@H]1C[C@H]2CC[C@@H]1C2	6	–	16	–	–	–	–
Nc1ccc(NC(=S)NC2C[C@H]3CC[C@@H]2C3)cn1 (single isomer, unassigned; 22e)	7	19	–	41	–	–	–

From ChEMBL document CHEMBL1127492, “Novel potassium channel openers: synthesis and pharmacological evaluation of new N-(substituted-3-pyridyl)-N'-alkylthioureas and related compounds” (1994)
